Measured values: ChEMBL document CHEMBL1132380, “Drug delivery systems employing 1,4- or 1,6-elimination: poly(ethylene glycol) prodrugs of amine-containing compounds” (J Med Chem, 1999)

Key:
[1] = Half-life in buffer at pH 7.4; assay type: ADME
How it was run: (§1)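 Release of free drug and hydrolysis of PEG conjugate followed in PBS (pH 7.4) or fresh rat plasma at 37 °C. Half-life derived from these rates. Run in duplicate; SD ±10%.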

[2] = Half-life in rat plasma; assay type: ADME; how it was run: as §1
Mus musculus [3] = assay: T/C of median tumor volumes when 3 mg/kg/dose of compound was given to BALB/c mice bearing sc M109 on days 3 and 6 (iv) after inoculation (control ~2000 mm**3); assay type: functional
How it was run: (§2)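 Female balb/c mice (20–25 g) given about 5×10^5 M109 cells sc in the left flank on day 0. M109 grown in EMEM with 10% FBS. Dosing is 3 mg/kg/dose of active DNR, ip on days 1 and 4 or iv on days 3 and 6. Groups of 6 include untreated controls. Median tumor volumes compared when control median reached about 2000 mm³.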

P388 = assay: Compound was evaluated for cytotoxicity against P388 leukemia cell line.; assay type: functional, cell-based; conditions: Mus musculus
Mus musculus [4] = assay: T/C of median tumor volumes when 3 mg/kg/dose of compound was given to BALB/c mice bearing sc M109 on days 1 and 4 (ip) after inoculation (control ~2000 mm**3); assay type: functional; conditions: route intraperitoneal; how it was run: as §2
Mus musculus [5] = assay: Toxicity at a dose of 830 mg/kg against M109 tumors conducted in female BALB/c mice; assay type: functional
Mus musculus [6] = assay: Effect of 3 mg/kg/dose of compound given iv q4d x 3 against sc human ovarian tumor (SK-OV3) in mice expressed as treated/ control ( 1000 mm**3) median tumor volume on day 30; assay type: functional
How it was run: (§3)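 Female nu/nu mice (18–24 g) given 1×10^6 SKOV3 cells sc in the left flank in 0.1 mL medium. SKOV3 grown in McCoy's 5a with 15% FBS. Dosing starts at about 70 mm³ mean tumor volume (day 1), with 3 mg/kg/dose DNR content iv on days 1, 5 and 9. n = 5/group against untreated controls. Mean volumes compared at day 30; median volumes compared when control median reached about 1000 mm³.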

Mus musculus [7] = assay: Effect of 3 mg/kg/dose of compound given iv q4d x 3 against sc human ovarian tumor (SK-OV3) in mice expressed as % tumor volume change from initial by day 30; assay type: functional; how it was run: as §3
Mus musculus [8] = assay: Effect of 3 mg/kg/dose of compound given iv q4d x 3 against sc human ovarian tumor (SK-OV3) in mice expressed as Mean tumor volume by day 30; assay type: functional; how it was run: as §3
Mus musculus [9] = assay: Effect of 3 mg/kg/dose of compound given iv q4d x 3 against sc human ovarian tumor (SK-OV3) in mice expressed as treated/ control mean tumor volume on day 30; assay type: functional; how it was run: as §3

SMILES	half-life [1]	half-life [2]	T/C (Mus musculus [3])	IC50 (P388)	T/C (Mus musculus [4])	Toxicity (deaths) (Mus musculus [5])	T/C (Mus musculus [6])	Tumor growth (Mus musculus [7])	Mean tumor volume (Mus musculus [8])	T/C (Mus musculus [9])
Cc1cc(COC(=O)NC(C)C)cc(C)c1NC(=O)OCCOCCOCCO	–	–	–	–	–	0%	–	–	–	–
COc1cccc2c1C(=O)c1c(O)c3c(c(O)c1C2=O)C[C@@](O)(C(=O)CNC(=O)OCc1ccc(OC(=O)NCCOCCOCCO)cc1)C[C@@H]3OC1CC(N)C(O)C(C)O1 (stereo not given in full)	> 48 h	4 h	64.6%	15 nM	84.1%	–	11%	86%	154	12%
Cc1cc(COC(=O)NC(C)C)cc(C)c1OC(=O)CCOCCOCCO	–	–	–	–	–	0%	–	–	–	–
COc1cccc2c1C(=O)c1c(O)c3c(c(O)c1C2=O)C[C@@](O)(C(=O)CNC(=O)OCc1ccccc1OC(=O)NCCOCCOCCO)C[C@@H]3OC1CC(N)C(O)C(C)O1 (stereo not given in full)	> 48 h	3 h	68.7%	35 nM	91.3%	–	–	–	–	–
COc1cccc2c1C(=O)c1c(O)c3c(c(O)c1C2=O)C[C@@](O)(C(=O)CNC(=O)OCc1cc(C)c(OC(=O)OCCOCCOCCO)c(C)c1)C[C@@H]3OC1CC(N)C(O)C(C)O1 (stereo not given in full)	> 48 h	2.9 h	74.4%	179 nM	90.3%	–	–	–	–	–
COc1cc(COC(=O)NC(CC(C)C)C(=O)OC(C)(C)C)cc(OC)c1OC(=O)CCOCCOCCO (stereo not given)	–	–	–	–	–	0%	–	–	–	–
COc1cccc2c1C(=O)c1c(O)c3c(c(O)c1C2=O)C[C@@](O)(C(C)=O)C[C@@H]3O[C@H]1C[C@H](N)[C@H](O)[C@H](C)O1 [DAUNORUBICIN]	–	–	117%	3 nM	44.8%	–	54%	1226%	1154	92%

Second part, led by results:

half-life [1]	half-life [2]	SMILES	T/C (Mus musculus [3])	IC50 (P388)	T/C (Mus musculus [4])	Toxicity (deaths) (Mus musculus [5])	T/C (Mus musculus [6])	Tumor growth (Mus musculus [7])	Mean tumor volume (Mus musculus [8])	T/C (Mus musculus [9])
> 48 h	1 h	COc1cc(COC(=O)NCC(=O)[C@]2(O)Cc3c(O)c4c(c(O)c3[C@@H](OC3CC(N)C(O)C(C)O3)C2)C(=O)c2c(OC)cccc2C4=O)cc(OC)c1OC(=O)CCOCCOCCO (stereo not given in full)	48.2%	27 nM	68.6%	–	–	–	–	–
> 48 h	1.3 h	COc1cccc2c1C(=O)c1c(O)c3c(c(O)c1C2=O)C[C@@](O)(C(=O)CNC(=O)OCc1ccc(OC(=O)C(C)(C)NC(=O)CCOCCOCCO)cc1)C[C@@H]3OC1CC(N)C(O)C(C)O1 (stereo not given in full)	–	18 nM	87.6%	–	–	–	–	–
> 48 h	1.9 h	COc1cccc2c1C(=O)c1c(O)c3c(c(O)c1C2=O)C[C@@](O)(C(=O)CNC(=O)OCc1cc(C)c(OC(=O)CCOCCOCCO)c(C)c1)C[C@@H]3OC1CC(N)C(O)C(C)O1 (stereo not given in full)	67.9%	55 nM	90.3%	–	–	–	–	–
> 24 h	0.4 h	COc1cccc2c1C(=O)c1c(O)c3c(c(O)c1C2=O)C[C@@](O)(C(=O)CNC(=O)OCc1ccc(OC(=O)CCOCCOCCO)cc1)C[C@@H]3OC1CC(N)C(O)C(C)O1 (stereo not given in full)	–	8 nM	92.8%	–	–	–	–	–
> 48 h	> 24 h	COc1cccc2c1C(=O)c1c(O)c3c(c(O)c1C2=O)C[C@@](O)(C(=O)CNC(=O)OCc1ccc(NC(=O)CCOCCOCCO)cc1)C[C@@H]3OC1CC(N)C(O)C(C)O1 (stereo not given in full)	–	457 nM	122.7%	–	–	–	–	–
> 48 h	> 24 h	COc1cccc2c1C(=O)c1c(O)c3c(c(O)c1C2=O)C[C@@](O)(C(=O)CNC(=O)OCc1ccc(NC(=O)OCCOCCOCCO)cc1)C[C@@H]3OC1CC(N)C(O)C(C)O1 (stereo not given in full)	129%	415 nM	75.3%	–	41%	400%	272	21%
> 48 h	> 24 h	COc1cccc2c1C(=O)c1c(O)c3c(c(O)c1C2=O)C[C@@](O)(C(=O)CNC(=O)OCc1ccccc1NC(=O)OCCOCCOCCO)C[C@@H]3OC1CC(N)C(O)C(C)O1 (stereo not given in full)	117%	130 nM	112.2%	–	–	–	–	–
